Source: ChEMBL document CHEMBL5058577, “EUbOPEN Chemogenomics Library 2 (Multiplex)” (2022)

Tested on: Fibroblast
Assay: Multiplex assay against human fibroblast
Format: toxicity, cell-based
Procedure, shortened: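 Hoechst33342, BioTracker Green Microtubule Cytoskeleton Dye, MitoTracker Red and Annexin V Alexa Fluor 680 were added to live cells at seeding, and imaging on a CQ1 microscope at 37°C and 5% CO2 followed compound addition. Gating by CellPathfinder machine learning separated cells into Hoechst high-intensity objects or normal cells, then normal cells into healthy, pyknosed or fragmented nuclei, then pyknosed cells into mitotic or apoptotic. Per cents of healthy-nucleus cells are reported for the tubulin, mitochondrial-mass and membrane-permeability phenotypes.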

[1] = 12 h, 1 µM, compound concentration 1 uM, replicate 1
[2] = 12 h, 1 µM, compound concentration 1 uM, replicate 2
[3] = 12 h, 10 µM, compound concentration 10 uM, replicate 1
[4] = 12 h, 10 µM, compound concentration 10 uM, replicate 2
[5] = 24 h, 1 µM, compound concentration 1 uM, replicate 1
[6] = 24 h, 1 µM, compound concentration 1 uM, replicate 2
[7] = 24 h, 10 µM, compound concentration 10 uM, replicate 1
[8] = 24 h, 10 µM, compound concentration 10 uM, replicate 2
[9] = 48 h, 1 µM, compound concentration 1 uM, replicate 1
[10] = 48 h, 1 µM, compound concentration 1 uM, replicate 2
[11] = 48 h, 10 µM, compound concentration 10 uM, replicate 1
[12] = 48 h, 10 µM, compound concentration 10 uM, replicate 2

Compound: CCCCC[C@H](O)/C=C/[C@H]1[C@H](O)CC(=O)[C@@H]1CCCCCCC(=O)O [ALPROSTADIL]
- Population Apoptotic (%) [1]: 61%
- Population Fragmented Nuclei (%) [1]: 16%
- Population Healthy Nuclei (%) [1]: 71%
- Population Hoechst High Intensity Objects (%) [1]: 0%
- Population Membrane Permeable-Phenotype (%) [1]: 0%
- Population Mitochondria Different-Phenotype (%) [1]: 1%
- Population Mitotic Cells (%) [1]: 38%
- Population Normal (%) [1]: 99%
- Population Pyknosed Nuclei (%) [1]: 12%
- Population Tubulin-Different-Phenotype (%) [1]: 12%
- Total Cell Count [1]: 150
- Population Apoptotic (%) [2]: 43%
- Population Fragmented Nuclei (%) [2]: 23%
- Population Healthy Nuclei (%) [2]: 57%
- Population Hoechst High Intensity Objects (%) [2]: 4%
- Population Membrane Permeable-Phenotype (%) [2]: 10%
- Population Mitochondria Different-Phenotype (%) [2]: 2%
- Population Mitotic Cells (%) [2]: 56%
- Population Normal (%) [2]: 95%
- Population Pyknosed Nuclei (%) [2]: 18%
- Population Tubulin-Different-Phenotype (%) [2]: 38%
- Total Cell Count [2]: 169
- Population Apoptotic (%) [3]: 36%
- Population Fragmented Nuclei (%) [3]: 7%
- Population Healthy Nuclei (%) [3]: 75%
- Population Hoechst High Intensity Objects (%) [3]: 5%
- Population Membrane Permeable-Phenotype (%) [3]: 2%
- Population Mitochondria Different-Phenotype (%) [3]: 4%
- Population Mitotic Cells (%) [3]: 63%
- Population Normal (%) [3]: 94%
- Population Pyknosed Nuclei (%) [3]: 17%
- Population Tubulin-Different-Phenotype (%) [3]: 26%
- Total Cell Count [3]: 136
- Population Apoptotic (%) [4]: 34%
- Population Fragmented Nuclei (%) [4]: 25%
- Population Healthy Nuclei (%) [4]: 43%
- Population Hoechst High Intensity Objects (%) [4]: 16%
- Population Membrane Permeable-Phenotype (%) [4]: 11%
- Population Mitochondria Different-Phenotype (%) [4]: 1%
- Population Mitotic Cells (%) [4]: 65%
- Population Normal (%) [4]: 83%
- Population Pyknosed Nuclei (%) [4]: 31%
- Population Tubulin-Different-Phenotype (%) [4]: 45%
- Total Cell Count [4]: 146
- Population Apoptotic (%) [5]: 25%
- Population Fragmented Nuclei (%) [5]: 15%
- Population Healthy Nuclei (%) [5]: 73%
- Population Hoechst High Intensity Objects (%) [5]: 0%
- Population Membrane Permeable-Phenotype (%) [5]: 0%
- Population Mitochondria Different-Phenotype (%) [5]: 1%
- Population Mitotic Cells (%) [5]: 75%
- Population Normal (%) [5]: 99%
- Population Pyknosed Nuclei (%) [5]: 10%
- Population Tubulin-Different-Phenotype (%) [5]: 15%
- Total Cell Count [5]: 147
- Population Apoptotic (%) [6]: 43%
- Population Fragmented Nuclei (%) [6]: 22%
- Population Healthy Nuclei (%) [6]: 53%
- Population Hoechst High Intensity Objects (%) [6]: 2%
- Population Membrane Permeable-Phenotype (%) [6]: 8%
- Population Mitochondria Different-Phenotype (%) [6]: 8%
- Population Mitotic Cells (%) [6]: 56%
- Population Normal (%) [6]: 97%
- Population Pyknosed Nuclei (%) [6]: 24%
- Population Tubulin-Different-Phenotype (%) [6]: 40%
- Total Cell Count [6]: 165
- Population Apoptotic (%) [7]: 63%
- Population Fragmented Nuclei (%) [7]: 14%
- Population Healthy Nuclei (%) [7]: 69%
- Population Hoechst High Intensity Objects (%) [7]: 2%
- Population Membrane Permeable-Phenotype (%) [7]: 0%
- Population Mitochondria Different-Phenotype (%) [7]: 2%
- Population Mitotic Cells (%) [7]: 36%
- Population Normal (%) [7]: 97%
- Population Pyknosed Nuclei (%) [7]: 15%
- Population Tubulin-Different-Phenotype (%) [7]: 19%
- Total Cell Count [7]: 147
- Population Apoptotic (%) [8]: 30%
- Population Fragmented Nuclei (%) [8]: 27%
- Population Healthy Nuclei (%) [8]: 45%
- Population Hoechst High Intensity Objects (%) [8]: 13%
- Population Membrane Permeable-Phenotype (%) [8]: 16%
- Population Mitochondria Different-Phenotype (%) [8]: 3%
- Population Mitotic Cells (%) [8]: 69%
- Population Normal (%) [8]: 86%
- Population Pyknosed Nuclei (%) [8]: 26%
- Population Tubulin-Different-Phenotype (%) [8]: 59%
- Total Cell Count [8]: 157
- Population Apoptotic (%) [9]: 32%
- Population Fragmented Nuclei (%) [9]: 18%
- Population Healthy Nuclei (%) [9]: 62%
- Population Hoechst High Intensity Objects (%) [9]: 1%
- Population Membrane Permeable-Phenotype (%) [9]: 1%
- Population Mitochondria Different-Phenotype (%) [9]: 4%
- Population Mitotic Cells (%) [9]: 67%
- Population Normal (%) [9]: 98%
- Population Pyknosed Nuclei (%) [9]: 18%
- Population Tubulin-Different-Phenotype (%) [9]: 30%
- Total Cell Count [9]: 152
- Population Apoptotic (%) [10]: 55%
- Population Fragmented Nuclei (%) [10]: 26%
- Population Healthy Nuclei (%) [10]: 51%
- Population Hoechst High Intensity Objects (%) [10]: 3%
- Population Membrane Permeable-Phenotype (%) [10]: 6%
- Population Mitochondria Different-Phenotype (%) [10]: 8%
- Population Mitotic Cells (%) [10]: 44%
- Population Normal (%) [10]: 96%
- Population Pyknosed Nuclei (%) [10]: 21%
- Population Tubulin-Different-Phenotype (%) [10]: 44%
- Total Cell Count [10]: 162
- Population Apoptotic (%) [11]: 62%
- Population Fragmented Nuclei (%) [11]: 11%
- Population Healthy Nuclei (%) [11]: 62%
- Population Hoechst High Intensity Objects (%) [11]: 2%
- Population Membrane Permeable-Phenotype (%) [11]: 1%
- Population Mitochondria Different-Phenotype (%) [11]: 7%
- Population Mitotic Cells (%) [11]: 37%
- Population Normal (%) [11]: 97%
- Population Pyknosed Nuclei (%) [11]: 26%
- Population Tubulin-Different-Phenotype (%) [11]: 34%
- Total Cell Count [11]: 144
- Population Apoptotic (%) [12]: 48%
- Population Fragmented Nuclei (%) [12]: 33%
- Population Healthy Nuclei (%) [12]: 44%
- Population Hoechst High Intensity Objects (%) [12]: 16%
- Population Membrane Permeable-Phenotype (%) [12]: 13%
- Population Mitotic Cells (%) [12]: 51%
- Population Normal (%) [12]: 83%
- Population Pyknosed Nuclei (%) [12]: 22%
- Population Tubulin-Different-Phenotype (%) [12]: 60%
